MDM2 E3 inh – blocks human Mdm2 ubiquitin ligase activity. cell-based MDM2 ubiquitination luciferase reporter, 2 h; 0 = plate control, 100 = twice control, blank-subtracted. signal enhancement, % at 5 µM. 210,000 compounds, 0.11% hits. AID 1230;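 active = signal enhancement of 30% or more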;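 also: luminescence tracks abundance of the self-degrading MDM2-luciferase fusion protein; higher signal means inhibition of MDM2 E3 ligase activity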
Target sequence (Q00987 whole entry, looked up, the tested form may be a part): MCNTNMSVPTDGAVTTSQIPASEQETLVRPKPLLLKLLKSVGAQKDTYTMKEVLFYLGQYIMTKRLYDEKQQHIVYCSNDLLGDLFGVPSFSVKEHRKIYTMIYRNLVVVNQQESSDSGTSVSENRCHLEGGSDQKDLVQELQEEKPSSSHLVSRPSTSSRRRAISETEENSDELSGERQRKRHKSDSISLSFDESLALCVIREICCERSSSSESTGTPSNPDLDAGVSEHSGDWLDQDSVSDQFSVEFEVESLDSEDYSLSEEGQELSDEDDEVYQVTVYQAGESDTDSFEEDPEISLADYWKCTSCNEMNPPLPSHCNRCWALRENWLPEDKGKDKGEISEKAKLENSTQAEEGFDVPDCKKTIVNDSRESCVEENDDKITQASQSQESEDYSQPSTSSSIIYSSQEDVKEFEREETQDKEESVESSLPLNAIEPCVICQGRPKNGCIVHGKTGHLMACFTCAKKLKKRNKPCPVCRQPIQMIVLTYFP
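Assay system: stable mammalian line carrying autodegrading MDM2–luciferase fusion reporter; Input: 2000 cells in each well; Compound dosing: single-point 5 µM; Schedule: 2 h compound exposure at 37 °C; Signal: SteadyLite luciferase luminescence after 15 min room-temperature reagent incubation; Evaluation: % luminescence enhancement versus blank-corrected plate control mean; Benchmarks: plate controls and plate blanks.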
Arbovirus inh – antivirals against arbovirus infection; inhibition, % at 10 µM; 200,000 compounds, 0.37% hits; AID 1251; arbovirus infection cell-based antiviral screen; in the data active = inhibition above about 30%
PKD1 kinase inh – inhibitors of human PKD1 kinase; inhibition, % (no concentration beside the values); PKD1 kinase fluorescence polarization assay; AID 797; 200,000 compounds, 0.056% hits; in the data active = inhibition above about 50%
KCC2 mod – modulates chloride dependent transport by human KCC2 | Q9H2X9 | KCC2 cells, thallium flux FluoZin-2 fluorescence | B-score of Tl+ flux slope (higher = more flux/activation; lower = inhibition) at 10 µM | 190,000 compounds, 2.2% hits | AID 1456;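 active = thallium flux slope and its plate-corrected score both differing from the plate sample mean at a set confidence after two filtering rounds, in either direction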;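 also: slope of fluorescence scaled to starting intensity during 10 to 20 s after thallium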
ROMK mod – human ROMK K+ channel modulation, primary screen; P48048; B-score at 10 µM; AID 1918; 130,000 compounds, 2% hits; Tet-inducible ROMK, thallium flux fluorescence; actives lie on both sides;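 active = signal ratio slope over the read window, or its plate-corrected B-score, at least 3 SD from the plate mean, either direction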;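 also: B-score of the F/F0 ratio slope over 7 to 12 s after thallium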
Calpain2 inh – blocks pig calpain II enzyme activity; purified calpain II, fluorogenic peptide substrate, 30 min; inhibition, % at 16 µM; 220,000 compounds, 0.37% hits; AID 1236;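 active = inhibition above about 50%, limit read from the data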
* = called active by the depositor; / = no result shown; ! = repeats disagree. Hits are enriched below; roughly 3.7% of the tested compounds scored in any of these assays.

SMILES	MDM2 E3 inh	Arbovirus inh	PKD1 kinase inh	KCC2 mod	ROMK mod	Calpain2 inh
CC1CCCN(CC(O)COC(c2ccccc2)c2ccccc2)C1 (stereo unspecified)	-4.4	-0.1	-5.7	1.03	-1.89	21.3
NC(=S)NC(=O)/C=C/c1ccccc1	1.3	2.1	0.8	0.627	/	-26.4
O=S(=O)(Nc1ccc(-c2nnc(SCc3ccc(Cl)cc3)o2)cc1)c1ccccc1	-5.1	30.8*	-0.3	0.68	-0.0701	-1.4
O=C(CSCc1ccccc1)Nc1cccc(C(=O)Nc2ccccc2C(=O)O)c1	-3.7	31.2*	-1.3	/	/	9.2
Cc1ccc(-c2c[nH]c(=S)n2-c2ccccc2F)cc1	-2.7	15.5	-5.0	3.02	0.00488	-4.7
CN(C)S(=O)(=O)c1ccc2c(c1)nc(CCC(=O)NCc1ccc(Cl)cc1)n2C	-25.5	3.4	9.4	1.42	-1.48	50.8*
CCC(=O)Nc1ccc(C(=O)Nc2cccnc2)cc1	-14.2	-3.0	-4.1	/	/	-22.2
Fc1ccc(C2=CC(c3ccc(Br)o3)n3ncnc3N2)cc1 (stereo unspecified)	11.7	7.4	-8.3	-1.62	-3.45*	-61.4
O=C1CN(C(=O)CSc2nc3cc(Cl)ccc3c(=O)n2Cc2ccccc2)c2ccccc2N1	-8.1	0.4	-1.6	24.4*	/	-114.5
COc1ccc(/C=C(\NC(=O)c2ccc(C)cc2)C(=O)NCC2CCCO2)cc1 (stereo unspecified)	-15.4	1.9	-2.2	0.113	-0.396	-0.2
O=C(CSCc1ccc(Cl)cc1)Nc1cccc(C(=O)Nc2ccccc2C(=O)O)c1	2.2	36.2*	4.7	-1.79	/	-14.1
COc1ccccc1-n1c([S-])c(C(=O)Nc2ccccc2C(F)(F)F)[n+]2ccc(C(=O)NCCO)cc12	-3.4	7.7	-5.3	0.337	0.575	68.7*
COC(=O)c1ccc(OCC(O)Cn2nnc3ccccc32)cc1 (stereo unspecified)	-5.5	1.0	-11.5	-0.208	/	-30.5
O=C(Nc1ccc(Cl)cn1)c1cc2ccccc2o1	-19.2	-0.3	-0.5	-1.53	/	1.9
CCCCNC(=S)N=Nc1c(O)n(Cc2ccccc2)c2ccccc12	-18.2	-17.1	-2.3	8.82*	/	29.7
O=C(Nc1nc(-c2ccc3c(c2)OCO3)cs1)C1COc2ccccc2O1 (stereo unspecified)	-4.5	52.2*	2.3	2.84	/	8.3
C=CCNC(=S)N/N=C(\C)c1ccc(OC)cc1	-4.8	-7.2	-13.2	2.92	0.179	28.3
CC(=O)c1ccc(OCC(O)Cn2nnc3ccccc32)cc1 (stereo unspecified)	36.5*	2.3	1.6	-0.711	/	-31.6
C/C(=C1/SC(=S)N(CCC(=O)O)C1=O)c1ccc(O)cc1	-25.6	-1.5	-8.7	4.73	/	11.0
O=C(CN1CCCCCCC1)Nc1ccc(Cl)cc1Cl	-4.1	2.2	-1.6	0.501	-0.00586	87.8*
Cc1ccccc1NC(=S)NCCC(c1ccccc1)c1ccccc1	0.1	-44.5	-2.5	0.247	/	77.8*
N#Cc1nc(COc2ccccc2)oc1N1CCN(c2cccc(Cl)c2)CC1	-18.4	4.5	0.6	-1.41	0.339	55.9*
O=C(Nc1nc2ccccc2[nH]1)c1cccc([N+](=O)[O-])c1	-11.3	-2.0	1.5	/	0.813	-8.7
O=C(Cn1cnc2ccccc2c1=O)NCCC(=O)N1CCN(Cc2ccccc2)CC1	34.4*	-1.7	-4.5	1.71	/	11.6
COc1cc(NC(=O)CCCC(=O)OCC(F)(F)C(F)F)nc(OC)n1	-16.7	106.0*	-15.3	/	0.664	-41.2
SMILES	MDM2 E3 inh	Arbovirus inh	PKD1 kinase inh	KCC2 mod	ROMK mod	Calpain2 inh
C=C1C(=O)O[C@@H]2C[C@@H](C)[C@@H]3C=CC(=O)[C@@]3(C)[C@@H](OC(C)=O)[C@H]12	35.1*	/	/	-0.746	/	-16.2
COC(=O)c1cc(OC)c(OC)cc1NC(=O)Nc1cccc(C(C)=O)c1	-48.3	2.7	-3.6	-1.84	0.763	13.0
CC(=O)Nc1ccc(S(=O)(=O)Nc2cccc3[nH]ncc23)cc1	3.1	6.7	-2.1	-0.644	-0.184	50.7*
Nc1nc(Nc2ccccc2F)nc(N2CCOCC2)c1[N+](=O)[O-]	-91.0	/	/	-0.0506	/	-3.8
S=C(Nc1ccc(Cl)cc1)c1nc2ccccc2[nH]1	-18.5	-16.1	2.0	29.6*	0.0503	-6.3
COc1ccc(-c2cc(-c3ccccc3O)[nH]n2)cc1OC	-7.3	26.2	2.7	0.209	/	-67.1
O=[N+]([O-])c1cc(Cl)c2cccnc2c1O	-6.3	-14.2	0.0	1.03	0.439	-10.7
COc1ccc(C(=O)CSc2nc(C(C)(C)C)nc3ccccc23)cc1	-5.0	-8.0	-4.2	0.801	1.47	52.5*
COc1ccc(Cn2c(-c3ccc(C)cc3)c[n+]3ccccc23)cc1	-35.2	15.6	7.2	0.154	/	-19.3
O=C1CN(c2cc(Cl)cc(Cl)c2)C(=O)CN1/N=C/c1cccnc1	77.0*	/	/	0.0731	/	5.2
COc1cccc(CNC(=O)Cc2ccc(Br)cc2)c1	-11.1	-5.0	11.4	-1.16	/	8.1
O=[N+]([O-])c1cccc(S(=O)(=O)Nc2nc3ccccc3nc2Nc2cccc(S(=O)(=O)N3CCCCC3)c2)c1	-3.3	-38.2	0.0	-4.35	/	82.0*
COc1ccc(N2C(=O)CSC2c2ccccc2[N+](=O)[O-])cc1 (stereo unspecified)	-11.4	-2.0	1.8	0.312	0.621	32.3
Cc1cc(C(=O)Nc2ccc(N3CCCC3)c(Cl)c2)ccc1[N+](=O)[O-]	/	14.1	-10.2	0.328	0.272	50.1*
COc1ccc(/C=C/c2nnc(NC(=O)COc3ccc(C)cc3)s2)cc1	-15.1	-4.8	4.8	-0.327	/	-49.6
O=S(=O)(Nc1cc(Sc2cccc3cccnc23)c(O)c2ccccc12)c1ccc(F)cc1	17.2	-42.6	0.3	48*	/	-10.3
O=C(COc1ccc2ccccc2c1CN1CCOCC1)N1CCc2ccccc21	-2.2	-5.8	-0.5	-7.85*	/	11.7
COc1ccc(-c2cc(C(F)(F)F)nc(S(=O)(=O)CCCC(=O)Nc3cccnc3Cl)n2)cc1OC	34.1*	-35.8	0.7	/	-0.425	-53.3
Cn1cc(Cl)c(-c2n[nH]c(=S)n2C2CCCCC2)n1	-12.2	2.6	6.0	0.63	-0.897	19.2
COC(=O)c1sc(NC(=S)NC(=O)c2ccccc2Cl)nc1C	-18.6	-14.3	-2.0	50.4*	/	-28.2
Cc1ccc2c(c1)c1c(n2CC(O)Cn2c(C)nc3ccccc32)C(=O)CCC1 (stereo unspecified)	-4.8	37.1*	1.3	0.0431	/	-210.5
O=C(CSC1=NNC(c2ccccn2)S1)Nc1ccc(C(F)(F)F)cc1 (stereo unspecified)	36.8*	/	/	-0.0356	-0.429	-25.8
COC(=O)c1ccc(NC(=O)C(=O)NCC2CCCO2)cc1 (stereo unspecified)	-9.7	0.8	-10.5	0.617	-0.0911	-8.9
O=C(Nc1nc(-c2ccccc2)c(-c2ccccc2)o1)c1ccc(F)cc1	-11.3	-15.2	10.8	/	/	3.3
COC(=O)c1sc(-c2ccc(Cl)cc2)cc1NC(=O)CSCC(=O)O	-10.8	/	/	-2.36	0.0194	5.2
Fc1cnc(N2CCOCC2)nc1N1CCc2ccccc21	-15.4	-0.5	-11.8	-3.26*	-2.8*	5.2
CC(C)CNS(=O)(=O)c1ccc(CCC(=O)Nc2cc(Cl)ccc2Oc2ccccc2)cc1	-14.2	-16.3	3.0	-0.558	-1.47	71.2*

From PubChem BioAssay
